Where “and” joins values, the source holds several entries; their conditions need not be identical. Identical values can stand only once.
Tested on: HEK-293T
Assay: Multiplex assay against HEK293T
Type: toxicity, cell-based
Settings: human, number of replicates 2
Procedure, shortened: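 Tubulin, mitochondrial-mass and membrane-permeability phenotypes are per cents of healthy-nucleus cells. Cells were gated by CellPathfinder machine learning into Hoechst high-intensity objects or normal cells, normal cells into healthy, pyknosed or fragmented nuclei, and pyknosed cells into mitotic or apoptotic. Before that, live cells stained at seeding with Hoechst33342, BioTracker Green Microtubule Cytoskeleton Dye, MitoTracker Red and Annexin V Alexa Fluor 680 were imaged on a CQ1 microscope at 37°C and 5% CO2 after compound addition.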

[1] = 12 h, 1 µM, compound concentration 1 uM
[2] = 12 h, 10 µM, compound concentration 10 uM
[3] = 24 h, 1 µM, compound concentration 1 uM
[4] = 24 h, 10 µM, compound concentration 10 uM
[5] = 48 h, 1 µM, compound concentration 1 uM
[6] = 48 h, 10 µM, compound concentration 10 uM

COc1ccc(CC[C@@H](OC(=O)[C@@H]2CCCCN2C(=O)[C@H](c2cc(OC)c(OC)c(OC)c2)C2CCCCC2)c2cccc(OCCN3CCOCC3)c2)cc1OC
Population Apoptotic (%) [1]: 53% and 42%
Population Fragmented Nuclei (%) [1]: 5% and 3%
Population Healthy Nuclei (%) [1]: 82% and 83%
Population Hoechst High Intensity Objects (%) [1]: 7% and 6%
Population Membrane Permeable-Phenotype (%) [1]: 7% and 6%
Population Mitochondria Different-Phenotype (%) [1]: 27% and 28%
Population Mitotic Cells (%) [1]: 46% and 57%
Population Normal (%) [1]: 92% and 93%
Population Pyknosed Nuclei (%) [1]: 11% and 12%
Population Tubulin-Different-Phenotype (%) [1]: 77% and 92%
Total Cell Count [1]: 574 and 636
Population Apoptotic (%) [2]: 70% and 68%
Population Fragmented Nuclei (%) [2]: 2%
Population Healthy Nuclei (%) [2]: 85% and 83%
Population Hoechst High Intensity Objects (%) [2]: 10% and 11%
Population Membrane Permeable-Phenotype (%) [2]: 2%
Population Mitochondria Different-Phenotype (%) [2]: 75% and 72%
Population Mitotic Cells (%) [2]: 29% and 31%
Population Normal (%) [2]: 89% and 88%
Population Pyknosed Nuclei (%) [2]: 12% and 13%
Population Tubulin-Different-Phenotype (%) [2]: 68% and 58%
Total Cell Count [2]: 560 and 485
Population Apoptotic (%) [3]: 46% and 44%
Population Fragmented Nuclei (%) [3]: 9% and 4%
Population Healthy Nuclei (%) [3]: 81% and 86%
Population Hoechst High Intensity Objects (%) [3]: 10% and 8%
Population Membrane Permeable-Phenotype (%) [3]: 8% and 7%
Population Mitochondria Different-Phenotype (%) [3]: 12% and 18%
Population Mitotic Cells (%) [3]: 53% and 55%
Population Normal (%) [3]: 89% and 91%
Population Pyknosed Nuclei (%) [3]: 8%
Population Tubulin-Different-Phenotype (%) [3]: 64% and 80%
Total Cell Count [3]: 873 and 879
Population Apoptotic (%) [4]: 72% and 63%
Population Fragmented Nuclei (%) [4]: 2%
Population Healthy Nuclei (%) [4]: 82% and 81%
Population Hoechst High Intensity Objects (%) [4]: 8% and 13%
Population Membrane Permeable-Phenotype (%) [4]: 0%
Population Mitochondria Different-Phenotype (%) [4]: 89% and 88%
Population Mitotic Cells (%) [4]: 27% and 36%
Population Normal (%) [4]: 91% and 86%
Population Pyknosed Nuclei (%) [4]: 14% and 15%
Population Tubulin-Different-Phenotype (%) [4]: 56% and 52%
Total Cell Count [4]: 512 and 487
Population Apoptotic (%) [5]: 30% and 18%
Population Fragmented Nuclei (%) [5]: 8% and 13%
Population Healthy Nuclei (%) [5]: 87% and 83%
Population Hoechst High Intensity Objects (%) [5]: 9% and 8%
Population Membrane Permeable-Phenotype (%) [5]: 6%
Population Mitochondria Different-Phenotype (%) [5]: 5% and 4%
Population Mitotic Cells (%) [5]: 69% and 81%
Population Normal (%) [5]: 90% and 91%
Population Pyknosed Nuclei (%) [5]: 3% and 2%
Population Tubulin-Different-Phenotype (%) [5]: 67% and 48%
Total Cell Count [5]: 1619 and 1643
Population Apoptotic (%) [6]: 84% and 73%
Population Fragmented Nuclei (%) [6]: 3% and 5%
Population Healthy Nuclei (%) [6]: 84% and 83%
Population Hoechst High Intensity Objects (%) [6]: 9% and 11%
Population Membrane Permeable-Phenotype (%) [6]: 1%
Population Mitochondria Different-Phenotype (%) [6]: 79% and 83%
Population Mitotic Cells (%) [6]: 15% and 26%
Population Normal (%) [6]: 90% and 88%
Population Pyknosed Nuclei (%) [6]: 11%
Population Tubulin-Different-Phenotype (%) [6]: 62% and 60%
Total Cell Count [6]: 551 and 526

Cc1cn(CCN2CCN(c3ccccc3-c3cc(C#N)cc(C(=O)NCCCN4CCCC4)c3)CC2)c2ccccc12
Population Apoptotic (%) [1]: 34% and 44%
Population Fragmented Nuclei (%) [1]: 3%
Population Healthy Nuclei (%) [1]: 82% and 84%
Population Hoechst High Intensity Objects (%) [1]: 7% and 6%
Population Membrane Permeable-Phenotype (%) [1]: 3% and 4%
Population Mitochondria Different-Phenotype (%) [1]: 26% and 20%
Population Mitotic Cells (%) [1]: 65% and 55%
Population Normal (%) [1]: 92% and 93%
Population Pyknosed Nuclei (%) [1]: 13% and 12%
Population Tubulin-Different-Phenotype (%) [1]: 72% and 71%
Total Cell Count [1]: 634 and 574
Population Apoptotic (%) [2]: 70% and 65%
Population Fragmented Nuclei (%) [2]: 2%
Population Healthy Nuclei (%) [2]: 81% and 78%
Population Hoechst High Intensity Objects (%) [2]: 5%
Population Membrane Permeable-Phenotype (%) [2]: 2% and 1%
Population Mitochondria Different-Phenotype (%) [2]: 71% and 72%
Population Mitotic Cells (%) [2]: 30% and 34%
Population Normal (%) [2]: 94%
Population Pyknosed Nuclei (%) [2]: 16% and 18%
Population Tubulin-Different-Phenotype (%) [2]: 97% and 94%
Total Cell Count [2]: 511 and 463
Population Apoptotic (%) [3]: 46% and 42%
Population Fragmented Nuclei (%) [3]: 5% and 3%
Population Healthy Nuclei (%) [3]: 86% and 89%
Population Hoechst High Intensity Objects (%) [3]: 8%
Population Membrane Permeable-Phenotype (%) [3]: 3%
Population Mitochondria Different-Phenotype (%) [3]: 12%
Population Mitotic Cells (%) [3]: 53% and 57%
Population Normal (%) [3]: 91%
Population Pyknosed Nuclei (%) [3]: 7% and 6%
Population Tubulin-Different-Phenotype (%) [3]: 57% and 51%
Total Cell Count [3]: 1111 and 826
Population Apoptotic (%) [4]: 77% and 76%
Population Fragmented Nuclei (%) [4]: 1% and 3%
Population Healthy Nuclei (%) [4]: 85% and 79%
Population Hoechst High Intensity Objects (%) [4]: 9% and 4%
Population Membrane Permeable-Phenotype (%) [4]: 1% and 2%
Population Mitochondria Different-Phenotype (%) [4]: 88% and 81%
Population Mitotic Cells (%) [4]: 22% and 23%
Population Normal (%) [4]: 90% and 95%
Population Pyknosed Nuclei (%) [4]: 12% and 16%
Population Tubulin-Different-Phenotype (%) [4]: 97% and 95%
Total Cell Count [4]: 524 and 487
Population Apoptotic (%) [5]: 16% and 21%
Population Fragmented Nuclei (%) [5]: 14% and 8%
Population Healthy Nuclei (%) [5]: 82% and 87%
Population Hoechst High Intensity Objects (%) [5]: 10% and 8%
Population Membrane Permeable-Phenotype (%) [5]: 5% and 3%
Population Mitochondria Different-Phenotype (%) [5]: 1% and 4%
Population Mitotic Cells (%) [5]: 83% and 78%
Population Normal (%) [5]: 89% and 91%
Population Pyknosed Nuclei (%) [5]: 3% and 4%
Population Tubulin-Different-Phenotype (%) [5]: 27% and 31%
Total Cell Count [5]: 2524 and 1476
Population Apoptotic (%) [6]: 65% and 73%
Population Fragmented Nuclei (%) [6]: 6% and 8%
Population Healthy Nuclei (%) [6]: 82% and 77%
Population Hoechst High Intensity Objects (%) [6]: 7% and 11%
Population Membrane Permeable-Phenotype (%) [6]: 3% and 1%
Population Mitochondria Different-Phenotype (%) [6]: 57% and 66%
Population Mitotic Cells (%) [6]: 34% and 26%
Population Normal (%) [6]: 92% and 88%
Population Pyknosed Nuclei (%) [6]: 10% and 14%
Population Tubulin-Different-Phenotype (%) [6]: 90% and 93%
Total Cell Count [6]: 709 and 587

From ChEMBL document CHEMBL5303300, “EUbOPEN Chemogenomics Library - Multiplex” (2023)
